# Assay outcomes deposited in PubChem by several laboratories.
# Compounds with a hit are over-represented: about 2.4% of the library has one in this group of screens.
# PREPL inhibitor – human PREPL enzyme inhibition | Q4J6C6 | recombinant PREPL, fluorescence polarization activity-based probe | inhibition, % at 5.96 µM | 320,000 tested, 0.68% active;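 note: 0% = enzyme with DMSO and 100% = wells lacking enzyme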
# HNF4A DNA FP – change in binding of human HNF4 alpha to DNA; P41235; HNF4a-FITC DNA binding, fluorescence polarization, 1 h; activity change, % at 10 µM; 360,000 tested, 0.3% active; in the data active = activity change above about 30%, passing the limit was not always enough
# CSN deneddyl inh – blocks human CSN-mediated cullin deneddylation. Q92905. Purified CSN, SCF-Nedd8-OG deneddylation, fluorescence polarization. inhibition, % at 12.5 µM. 360,000 tested, 0.38% active;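 active = pattern-corrected inhibition above about 35%, with an unprinted fluorescence ratio check between 0.5 and 1.5, limit read from the data, passing the limit was not always enough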;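 note: 0% = enzyme with substrate and 100% = substrate without enzyme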
#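 Test system: purified human Csn5 enzyme expressed in HEK293T cells. Amount: 0.24 nM enzyme. Reagent: SCFSkp2-Nedd8OG substrate at 10 nM final. Schedule: 90 min incubation of compound, enzyme and substrate at room temperature. Detection: fluorescence polarization. Read-out: % inhibition of substrate cleavage by Csn5.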
# Neddyl block – blocks human cullin neddylation | P61081+Q13564 | AID 651699 | 360,000 tested, 0.58% active | inhibition, % at 25 µM | TR-FRET cullin neddylation, biochemical; in the data active = inhibition above about 36%
# Rpn11 inh – inhibitors of human proteasome Rpn11. inhibition, % at 20 µM. 360,000 tested, 0.59% active. human 26S proteasome, Ub4-pepOG fluorescence polarization; 20S core pre-blocked with epoxomicin. O00487;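 active = inhibition at 20 µM, scaled to each plate's controls, above about 33%, limit read from the data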
# Target sequence (O00487 whole entry, looked up): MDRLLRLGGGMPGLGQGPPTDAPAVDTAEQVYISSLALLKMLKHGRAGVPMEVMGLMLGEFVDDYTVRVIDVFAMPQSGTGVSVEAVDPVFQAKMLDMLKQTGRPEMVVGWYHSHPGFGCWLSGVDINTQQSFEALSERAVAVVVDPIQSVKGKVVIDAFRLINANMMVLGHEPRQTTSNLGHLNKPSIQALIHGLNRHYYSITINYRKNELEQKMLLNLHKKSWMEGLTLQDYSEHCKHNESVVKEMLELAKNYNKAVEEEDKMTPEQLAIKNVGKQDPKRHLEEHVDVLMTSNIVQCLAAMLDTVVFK
# TbMetRS inhib – blocks T. brucei methionyl-tRNA synthetase activity; 360,000 tested, 0.4% active; inhibition, % at 11.9 µM; purified T. brucei MetRS, ATP depletion, Kinase-Glo luminescence; AID 624268;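 active = inhibition above a per-plate cutoff of the control wells' mean inhibition plus 3 SD, cut at about 5.5% in these data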;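 note: 0% = DMSO wells median and 100% = median of wells with control inhibitor compound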
#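 Material – parasite MetRS enzyme · Medium – HEPES-MgCl2-KCl buffer plus DTT, spermine, BSA, pyrophosphatase · Reagent – ATP, methionine and E. coli bulk tRNA substrates · Times – 15 min enzyme-compound preincubation, 2 h reaction, 10 min detection, 25 °C · Measured by – luminescence of leftover ATP · Evaluation – percent inhibition relative to median high and low control wells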
# PREPL confirm – confirmation of human PREPL enzyme inhibitors; 2,000 tested, 67% active; shares compounds with PREPL inhibitor; recombinant PREPL, fluorescence polarization activity probe; inhibition, % at 5.96 µM;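 note: 0% = protein with DMSO and 100% = wells lacking protein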
# Active calls of the source: *; i = inactive; / = no result given. Cut-off read from the data, not from the text of the source, unless noted: active = inhibition above about 43%; inactive = the rest.
SMILES,PREPL inhibitor,HNF4A DNA FP,CSN deneddyl inh,Neddyl block,Rpn11 inh,TbMetRS inhib,PREPL confirm
CC1(C)CC(=O)C=C(c2n[nH]nc2-c2ccccc2)C1,/,-3,4,-5,-10,-1,/
Cc1ccc(S(=O)(=O)Nc2ccc3c(c2)CC(=O)N([C@H](C)CO)C[C@H](C)[C@H](CN(C)Cc2ccc4c(c2)OCO4)O3)cc1,51*,0,0,-20,4,0,53*
C#CCOCCOCCOCCNc1nc(N2CCN(C(=O)C(Cc3cc4ccccc4[nH]3)n3cc(C(N)C(C)CC)nn3)CC2)nc(N2CCN(C(=O)C(Cc3cc4ccccc4[nH]3)n3cc(C(N)C(C)CC)nn3)CC2)n1 (centres undefined),50*,1,44*,-21,16,/,62*
Cc1nnc(N/N=C/c2cccc(OCc3ccc(Cl)c(Cl)c3)c2)n1N,73*,3,1,-6,15,0,65*
Cc1ccc(-c2nc3ccccc3n2C(C(=O)NC(C)(C)C)C2CC2)cc1 (centres undefined),/,-2,2,13,/,-1,/
CCOC(=O)[C@]12CCC=C1N(Cc1cccc3ccccc13)C(=O)[C@H](CC(=O)NCCCCc1ccccc1)C2,/,2,1,1,/,-1,/
Cc1cccc([C@@H]2[C@@H]3C(=O)N(Cc4ccccc4)C(=O)[C@@H]3[C@]3(Cc4ccccc4)C(=O)N(c4ccc(C(F)(F)F)cc4)C(=O)N23)c1,-5,-6,-4,-5,-1,0,/
C#CCOCCOCCOCCNc1nc(N2CCN(C(=O)[C@H](CCCCN)n3cc([C@@H](N)C(C)CC)nn3)CC2)nc(N2CCN(C(=O)[C@H](Cc3cc4ccccc4[nH]3)n3cc([C@@H](N)C(C)CC)nn3)CC2)n1 (some centres undefined),57*,49*,21,-30,-9,0,53*
CCOc1ccc(CNc2ccc(N3CCN(Cc4ccccc4)CC3)cc2)cc1,17,-4,6,7,3,0,/
C[N+](C)(C)c1ccc(/C=N/Nc2nc(Cl)c(C#N)c(Cl)c2Cl)cc1,56*,7,10,-1,8,-1,20
Cc1ccc(CSc2ccc3nnc(-c4ccccn4)n3n2)cc1,50*,4,-1,-77,-3,0,39
Cc1cn(CC(=O)NCCc2c[nH]c3ccccc23)c(=O)[nH]c1=O,/,-1,-2,3,-6,-1,/
CC(=O)Oc1ccc2c(c1)Oc1cc(OC(C)=O)ccc1C21OC(=O)c2ccccc21,95*,-94,-92,i,-224,1,112*
O=C(Cn1c(=O)oc2ccc(Cl)cc21)Nc1ccon1,-2,1,-3,1,1,0,/
CCCNC(=O)N(C)C[C@@H]1Oc2cc(C#CC(C)(C)O)ccc2S(=O)(=O)N([C@H](C)CO)C[C@H]1C,/,3,0,-8,-3,1,/
COc1ccc(C(=O)c2coc3ccc(O)c(CN4CCCCC4)c23)cc1,57*,-3,0,5,-1,-1,59*
CN(C)c1ccc(C(CNC(=O)COc2ccc(Cl)cc2)N2CCCC2)cc1 (centres undefined),67*,6,3,6,-4,-1,53*
Cc1nc(-c2ccc(O)c(O)c2)cs1,46*,0,0,-1,-10,-1,2
Cc1nnc(C)n1/N=C/c1cc2ccccc2nc1Cl,-5,-4,6,0,0,0,/
O=C1/C(=C\c2ccco2)SC(=S)N1c1ccc(O)cc1,19,2,7,-11,2,0,/
C[C@@H]1CN([C@@H](C)CO)C(=O)Cc2cc(NC(=O)Nc3ccc4c(c3)OCO4)ccc2O[C@@H]1CN(C)C(=O)NC1CCCCC1,54*,7,5,1,-2,-2,46*
O=C(c1ccc(F)cc1)N1CCN(Cc2ccccc2)CC1,8,-1,1,4,-1,-1,/
Nc1ccc(N(c2ccccc2)c2ccc(N)cc2)cc1,48*,11,0,13,12,-1,26
COC(=O)c1ccccc1OCc1cc(=O)oc2ccc(C)cc12,/,4,3,-7,-4,0,/
O=C(Nc1nc2c(F)cccc2s1)C1CC1,-1,-1,0,5,-8,0,/
CCOC(=O)C1CCN(Cc2cc(=O)oc3c(C)c(C)ccc23)CC1,44*,14,0,1,-4,0,35
